Experimental data taken from ChEMBL document CHEMBL3046615, “Isolation of nematicidal compounds from Tagetes patula L. yellow flowers: structure-activity relationship studies against cyst nematode Heterodera zeae infective stage larvae” (2011).
Activity calls are given as the source filed them.

Key:
Heterodera zeae [1] = assay: Nematicidal activity against Heterodera zeae infective stage larvae assessed as nematode mortality at 0.125% under light conditions measured 72 hr post dose by stereoscopic microscopy; format: functional
Summary of the method: (§1)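 Freshly hatched H. zeae second-stage juveniles, 100 per Petri plate, three replicates. Samples in MeOH, DMSO or water were tested in glass cavity blocks; petroleum ether samples were dried onto the block and larvae transferred on agar pieces. Percentages are dilutions of 30 mg/mL stocks (extracts/fractions) or 1 mg/mL stocks (pure compounds). Incubated at 28 ± 2 °C in light or dark box; mortality averaged over three replicates.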

Heterodera zeae [2] = assay: Nematicidal activity against Heterodera zeae infective stage larvae assessed as nematode mortality at 0.125% under light conditions measured 5 to 60 min post dose by stereoscopic microscopy; format: functional, organism-based
Summary of the method: (§2)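 H. zeae freshly hatched second-stage juveniles, 100 per plate, three replicates, at 28 ± 2 °C under light or in a dark box. Dilutions are % of a stock: 30 mg/mL for extracts/fractions, 1 mg/mL for pure compounds. Methanol-, DMSO- or water-soluble samples were tested in glass cavity blocks. Petroleum ether-soluble samples were air-dried in the block and covered with agar pieces bearing cultured larvae. Mortality was followed over 5–60 min; each value is the mean of three experiments.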

Heterodera zeae [3] = assay: Nematicidal activity against Heterodera zeae infective stage larvae assessed as nematode mortality at 0.125% under dark conditions measured 24 hr post dose by stereoscopic microscopy; format: functional; summary of the method: as §1
Heterodera zeae [4] = assay: Nematicidal activity against Heterodera zeae infective stage larvae assessed as nematode mortality at 2% under light conditions measured 5 to 60 min post dose by stereoscopic microscopy; format: functional, organism-based; summary of the method: as §2
Heterodera zeae [5] = assay: Nematicidal activity against Heterodera zeae infective stage larvae assessed as nematode mortality at 0.5% under dark conditions measured 72 hr post dose by stereoscopic microscopy; format: functional; summary of the method: as §1
Heterodera zeae [6] = assay: Nematicidal activity against Heterodera zeae infective stage larvae assessed as nematode mortality at 2% under dark conditions measured 5 to 60 min post dose by stereoscopic microscopy; format: functional, organism-based; summary of the method: as §2
Heterodera zeae [7] = assay: Nematicidal activity against Heterodera zeae infective stage larvae assessed as nematode mortality at 5% under light conditions measured 5 to 60 min post dose by stereoscopic microscopy; format: functional, organism-based; summary of the method: as §2
Heterodera zeae [8] = assay: Nematicidal activity against Heterodera zeae infective stage larvae assessed as nematode mortality at 0.5% under dark conditions measured 24 hr post dose by stereoscopic microscopy; format: functional; summary of the method: as §1
Heterodera zeae [9] = assay: Nematicidal activity against Heterodera zeae infective stage larvae assessed as nematode mortality at 1% under dark conditions measured 48 hr post dose by stereoscopic microscopy; format: functional; summary of the method: as §1
Heterodera zeae [10] = assay: Nematicidal activity against Heterodera zeae infective stage larvae assessed as nematode mortality at 0.125% under dark conditions measured 5 to 60 min post dose by stereoscopic microscopy; format: functional, organism-based; summary of the method: as §2
Heterodera zeae [11] = assay: Nematicidal activity against Heterodera zeae infective stage larvae assessed as nematode mortality at 1% under light conditions measured 5 to 60 min post dose by stereoscopic microscopy; format: functional, organism-based; summary of the method: as §2
Heterodera zeae [12] = assay: Nematicidal activity against Heterodera zeae infective stage larvae assessed as nematode mortality at 0.25% under light conditions measured 48 hr post dose by stereoscopic microscopy; format: functional; summary of the method: as §1
Heterodera zeae [13] = assay: Nematicidal activity against Heterodera zeae infective stage larvae assessed as nematode mortality at 0.25% under dark conditions measured 72 hr post dose by stereoscopic microscopy; format: functional; summary of the method: as §1
Heterodera zeae [14] = assay: Nematicidal activity against Heterodera zeae infective stage larvae assessed as nematode mortality at 0.5% under light conditions measured 72 hr post dose by stereoscopic microscopy; format: functional; summary of the method: as §1
Heterodera zeae [15] = assay: Nematicidal activity against Heterodera zeae infective stage larvae assessed as nematode mortality at 1% under light conditions measured 72 hr post dose by stereoscopic microscopy; format: functional; summary of the method: as §1
Heterodera zeae [16] = assay: Nematicidal activity against Heterodera zeae infective stage larvae assessed as nematode mortality at 1% under dark conditions measured 5 to 60 min post dose by stereoscopic microscopy; format: functional, organism-based; summary of the method: as §2
Heterodera zeae [17] = assay: Nematicidal activity against Heterodera zeae infective stage larvae assessed as nematode mortality at 0.25% under dark conditions measured 48 hr post dose by stereoscopic microscopy; format: functional; summary of the method: as §1
Heterodera zeae [18] = assay: Nematicidal activity against Heterodera zeae infective stage larvae assessed as nematode mortality at 0.125% under dark conditions measured 72 hr post dose by stereoscopic microscopy; format: functional; summary of the method: as §1
Heterodera zeae [19] = assay: Nematicidal activity against Heterodera zeae infective stage larvae assessed as nematode mortality at 0.25% under dark conditions measured 5 to 60 min post dose by stereoscopic microscopy; format: functional, organism-based; summary of the method: as §2
Heterodera zeae [20] = assay: Nematicidal activity against Heterodera zeae infective stage larvae assessed as nematode mortality at 0.25% under light conditions measured 72 hr post dose by stereoscopic microscopy; format: functional; summary of the method: as §1
Heterodera zeae [21] = assay: Nematicidal activity against Heterodera zeae infective stage larvae assessed as nematode mortality at 0.125% under dark conditions measured 48 hr post dose by stereoscopic microscopy; format: functional; summary of the method: as §1
Heterodera zeae [22] = assay: Nematicidal activity against Heterodera zeae infective stage larvae assessed as nematode mortality at 0.25% under light conditions measured 5 to 60 min post dose by stereoscopic microscopy; format: functional, organism-based; summary of the method: as §2
Heterodera zeae [23] = assay: Nematicidal activity against Heterodera zeae infective stage larvae assessed as nematode mortality at 0.5% under dark conditions measured 48 hr post dose by stereoscopic microscopy; format: functional; summary of the method: as §1
Heterodera zeae [24] = assay: Nematicidal activity against Heterodera zeae infective stage larvae assessed as nematode mortality at 1% under dark conditions measured 24 hr post dose by stereoscopic microscopy; format: functional; summary of the method: as §1
Heterodera zeae [25] = assay: Nematicidal activity against Heterodera zeae infective stage larvae assessed as nematode mortality at 0.5% under dark conditions measured 5 to 60 min post dose by stereoscopic microscopy; format: functional, organism-based; summary of the method: as §2
Heterodera zeae [26] = assay: Nematicidal activity against Heterodera zeae infective stage larvae assessed as nematode mortality at 0.5% under light conditions measured 48 hr post dose by stereoscopic microscopy; format: functional; summary of the method: as §1
Heterodera zeae [27] = assay: Nematicidal activity against Heterodera zeae infective stage larvae assessed as nematode mortality at 0.125% under light conditions measured 48 hr post dose by stereoscopic microscopy; format: functional; summary of the method: as §1
Heterodera zeae [28] = assay: Nematicidal activity against Heterodera zeae infective stage larvae assessed as nematode mortality at 0.5% under light conditions measured 5 to 60 min post dose by stereoscopic microscopy; format: functional, organism-based; summary of the method: as §2
Heterodera zeae [29] = assay: Nematicidal activity against Heterodera zeae infective stage larvae assessed as nematode mortality at 5% under dark conditions measured 5 to 60 min post dose by stereoscopic microscopy; format: functional, organism-based; summary of the method: as §2
Heterodera zeae [30] = assay: Nematicidal activity against Heterodera zeae infective stage larvae assessed as nematode mortality at 1% under light conditions measured 48 hr post dose by stereoscopic microscopy; format: functional; summary of the method: as §1
Heterodera zeae [31] = assay: Nematicidal activity against Heterodera zeae infective stage larvae assessed as nematode mortality at 0.125% under light conditions measured 24 hr post dose by stereoscopic microscopy; format: functional; summary of the method: as §1
Heterodera zeae [32] = assay: Nematicidal activity against Heterodera zeae infective stage larvae assessed as nematode mortality at 0.5% under light conditions measured 24 hr post dose by stereoscopic microscopy; format: functional; summary of the method: as §1
Heterodera zeae [33] = assay: Nematicidal activity against Heterodera zeae infective stage larvae assessed as nematode mortality at 1% under light conditions measured 24 hr post dose by stereoscopic microscopy; format: functional; summary of the method: as §1
Heterodera zeae [34] = assay: Nematicidal activity against Heterodera zeae infective stage larvae assessed as nematode mortality at 0.25% under dark conditions measured 24 hr post dose by stereoscopic microscopy; format: functional; summary of the method: as §1
Heterodera zeae [35] = assay: Nematicidal activity against Heterodera zeae infective stage larvae assessed as nematode mortality at 1% under dark conditions measured 72 hr post dose by stereoscopic microscopy; format: functional; summary of the method: as §1
Heterodera zeae [36] = assay: Nematicidal activity against Heterodera zeae infective stage larvae assessed as nematode mortality at 0.25% under light conditions measured 24 hr post dose by stereoscopic microscopy; format: functional; summary of the method: as §1

CCCCCCCCCCCCCCCCO [CETYL ALCOHOL]
60%: mortality (Heterodera zeae [8]) | mortality (Heterodera zeae [32])
inactive: Activity (Heterodera zeae [2]) | Activity (Heterodera zeae [4]) | Activity (Heterodera zeae [6]) | Activity (Heterodera zeae [7]) | Activity (Heterodera zeae [10]) | Activity (Heterodera zeae [11]) | Activity (Heterodera zeae [16]) | Activity (Heterodera zeae [19]) | Activity (Heterodera zeae [22]) | Activity (Heterodera zeae [25]) | Activity (Heterodera zeae [28]) | Activity (Heterodera zeae [29])
40%: mortality (Heterodera zeae [1]) | mortality (Heterodera zeae [18])
0%: mortality (Heterodera zeae [3]) | mortality (Heterodera zeae [21]) | mortality (Heterodera zeae [27]) | mortality (Heterodera zeae [31]) | mortality (Heterodera zeae [34]) | mortality (Heterodera zeae [36])
70%: mortality (Heterodera zeae [24]) | mortality (Heterodera zeae [33])
50%: mortality (Heterodera zeae [12]) | mortality (Heterodera zeae [17])
80%: mortality (Heterodera zeae [9]) | mortality (Heterodera zeae [13]) | mortality (Heterodera zeae [20]) | mortality (Heterodera zeae [23]) | mortality (Heterodera zeae [26]) | mortality (Heterodera zeae [30])
100%: mortality (Heterodera zeae [5]) | mortality (Heterodera zeae [14]) | mortality (Heterodera zeae [15]) | mortality (Heterodera zeae [35])

O=C(O)c1ccc(O)cc1 [PARABEN]
inactive: Activity (Heterodera zeae [2]) | Activity (Heterodera zeae [4]) | Activity (Heterodera zeae [6]) | Activity (Heterodera zeae [7]) | Activity (Heterodera zeae [10]) | Activity (Heterodera zeae [11]) | Activity (Heterodera zeae [16]) | Activity (Heterodera zeae [19]) | Activity (Heterodera zeae [22]) | Activity (Heterodera zeae [25]) | Activity (Heterodera zeae [28]) | Activity (Heterodera zeae [29])
40%: mortality (Heterodera zeae [9]) | mortality (Heterodera zeae [12]) | mortality (Heterodera zeae [17]) | mortality (Heterodera zeae [18]) | mortality (Heterodera zeae [23]) | mortality (Heterodera zeae [26]) | mortality (Heterodera zeae [27])
70%: mortality (Heterodera zeae [35])
100%: mortality (Heterodera zeae [15])
0%: mortality (Heterodera zeae [3]) | mortality (Heterodera zeae [8]) | mortality (Heterodera zeae [24]) | mortality (Heterodera zeae [31]) | mortality (Heterodera zeae [32]) | mortality (Heterodera zeae [33]) | mortality (Heterodera zeae [34]) | mortality (Heterodera zeae [36])
50%: mortality (Heterodera zeae [1]) | mortality (Heterodera zeae [5]) | mortality (Heterodera zeae [13]) | mortality (Heterodera zeae [14]) | mortality (Heterodera zeae [20]) | mortality (Heterodera zeae [30])
10%: mortality (Heterodera zeae [21])

O=c1c(O)c(-c2ccc(O)c(O)c2)oc2cc(O)cc(O)c12 [QUERCETIN]
40%: mortality (Heterodera zeae [3]) | mortality (Heterodera zeae [8]) | mortality (Heterodera zeae [18]) | mortality (Heterodera zeae [21]) | mortality (Heterodera zeae [31]) | mortality (Heterodera zeae [34]) | mortality (Heterodera zeae [36])
80%: mortality (Heterodera zeae [1]) | mortality (Heterodera zeae [14])
50%: mortality (Heterodera zeae [12]) | mortality (Heterodera zeae [13]) | mortality (Heterodera zeae [17]) | mortality (Heterodera zeae [23]) | mortality (Heterodera zeae [24]) | mortality (Heterodera zeae [26]) | mortality (Heterodera zeae [27]) | mortality (Heterodera zeae [30]) | mortality (Heterodera zeae [32]) | mortality (Heterodera zeae [33])
inactive: Activity (Heterodera zeae [2]) | Activity (Heterodera zeae [4]) | Activity (Heterodera zeae [6]) | Activity (Heterodera zeae [7]) | Activity (Heterodera zeae [10]) | Activity (Heterodera zeae [11]) | Activity (Heterodera zeae [16]) | Activity (Heterodera zeae [19]) | Activity (Heterodera zeae [22]) | Activity (Heterodera zeae [25]) | Activity (Heterodera zeae [28]) | Activity (Heterodera zeae [29])
70%: mortality (Heterodera zeae [5]) | mortality (Heterodera zeae [9]) | mortality (Heterodera zeae [15]) | mortality (Heterodera zeae [20]) | mortality (Heterodera zeae [35])
